This is an account of results in ChEMBL document CHEMBL1687750, “Nonclinical pharmacokinetics of oseltamivir and oseltamivir carboxylate in the central nervous system” (Antimicrob Agents Chemother, 2009).

Data set [1] can be described thus: Prodrug conversion in commercial brain S9 fractions assessed as conversion of oseltamivir to oseltamivir carboxylate. The class given is ADME. In short, it runs like this: (§1)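 S9 from brain or liver (rat S9 made by homogenizing tissue in ~4 ml Tris-sucrose buffer per g, supernatant after 9,000 × g at 10°C; pooled human brain and liver S9 also used), protein by bicinchoninic acid assay. Oseltamivir: triplicate, 10 μM 14C-oseltamivir final, 1.0 mg S9 protein, 100 mM Tris-HCl pH 7.4, 30 min at 37°C, quenched with TCA-acetonitrile.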

Data set [2] is described as follows: Prodrug conversion in commercial brain S9 fractions assessed as paranitrophenol generation rate assessed per mg of protein per min. The data set is classed as ADME.
Data set [3] can be described thus: Prodrug conversion in 42 days old male rat brain S9 fractions assessed as conversion of oseltamivir to oseltamivir carboxylate. The class given is ADME, subcellular, S9 fraction. In short, it runs like this:
(§2)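 Rat brain or liver S9 (9,000 × g supernatant; 1.0 mg protein) was incubated in triplicate with 10 µM 14C-oseltamivir (final) in 100 mM Tris-HCl pH 7.4 for 30 min at 37°C. Reactions were quenched with TCA-acetonitrile, and the fraction converted to OC was measured by radioflow HPLC with fractionation. Rate was calculated as (pmol/ml substrate × fraction hydrolyzed)/(mg protein/ml × time), minus the no-protein background.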

A short description of data set [4]: Prodrug conversion in 7 days old male rat liver S9 fractions assessed as conversion of oseltamivir to oseltamivir carboxylate. The class given is ADME, subcellular, S9 fraction. The method, boiled down: as §1
Data set [5] concerns the target ATP-dependent translocase ABCB1 (Homo sapiens, UniProt P08183). Description: Inhibition of human MDR1-mediated digoxin permeability expressed in pig LLC-PK1 cells. The class given is cell-based. In short, it runs like this:
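P-gp-transfected LLC-PK1 monolayers were used, with labeled digoxin (10 nM) as substrate and unlabeled oseltamivir (0.1–10 mM) added to both donor and receiver sides. Transport was bidirectional at 37°C under 5% CO2, with the acceptor side sampled up to 3 h and counted by scintillation. Three inserts were used per condition, and IC50 was derived from inhibition of digoxin transport.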

Data set [6] can be described thus: Prodrug conversion in 42 days old female rat brain S9 fractions assessed as oseltamivir carboxylate generation rate assessed per mg of protein per min. The class given is ADME, tissue-based. The method, boiled down: as §2
Data set [7] is described as follows: Prodrug conversion in 7 days old female rat brain S9 fractions assessed as paranitrophenol generation rate assessed per mg of protein per min. The class given is ADME, tissue-based.

Usually IC50 stands for the concentration at which inhibition is half-maximal. Low values mean greater potency, high ones weaker potency.

The structures appear in SMILES notation.

Sequence of ATP-dependent translocase ABCB1 (P08183 whole entry): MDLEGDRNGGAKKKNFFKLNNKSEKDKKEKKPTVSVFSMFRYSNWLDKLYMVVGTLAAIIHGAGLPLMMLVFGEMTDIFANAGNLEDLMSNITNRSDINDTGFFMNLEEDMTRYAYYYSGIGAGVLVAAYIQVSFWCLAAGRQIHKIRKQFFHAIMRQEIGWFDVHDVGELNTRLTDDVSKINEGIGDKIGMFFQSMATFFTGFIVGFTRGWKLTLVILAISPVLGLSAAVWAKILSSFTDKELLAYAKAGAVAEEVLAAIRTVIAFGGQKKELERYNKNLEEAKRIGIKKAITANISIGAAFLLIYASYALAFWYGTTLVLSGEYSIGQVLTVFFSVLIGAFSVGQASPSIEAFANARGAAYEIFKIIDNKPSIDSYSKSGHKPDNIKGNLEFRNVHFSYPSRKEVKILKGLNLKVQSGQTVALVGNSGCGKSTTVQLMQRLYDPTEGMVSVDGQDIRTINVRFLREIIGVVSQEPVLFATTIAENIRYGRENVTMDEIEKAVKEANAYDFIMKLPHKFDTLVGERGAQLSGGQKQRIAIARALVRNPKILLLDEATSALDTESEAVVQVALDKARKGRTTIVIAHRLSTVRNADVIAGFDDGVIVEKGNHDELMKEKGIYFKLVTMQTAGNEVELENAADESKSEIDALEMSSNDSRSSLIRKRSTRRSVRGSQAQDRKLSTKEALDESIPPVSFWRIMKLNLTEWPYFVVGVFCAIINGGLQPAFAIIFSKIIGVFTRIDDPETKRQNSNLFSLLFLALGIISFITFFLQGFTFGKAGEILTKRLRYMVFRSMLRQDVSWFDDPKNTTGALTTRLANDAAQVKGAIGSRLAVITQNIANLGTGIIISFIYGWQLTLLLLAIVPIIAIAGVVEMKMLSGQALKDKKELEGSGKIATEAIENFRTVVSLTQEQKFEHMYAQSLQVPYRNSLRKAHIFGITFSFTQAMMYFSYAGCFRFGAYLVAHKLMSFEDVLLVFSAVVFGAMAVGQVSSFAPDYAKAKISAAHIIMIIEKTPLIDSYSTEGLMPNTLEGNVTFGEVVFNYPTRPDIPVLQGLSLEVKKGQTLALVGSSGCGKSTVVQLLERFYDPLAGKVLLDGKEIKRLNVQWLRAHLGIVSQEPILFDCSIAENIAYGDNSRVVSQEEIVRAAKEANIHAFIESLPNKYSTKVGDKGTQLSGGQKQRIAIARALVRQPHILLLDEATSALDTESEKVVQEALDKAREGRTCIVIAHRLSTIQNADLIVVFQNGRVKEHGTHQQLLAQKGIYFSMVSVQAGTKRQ

Regarding `CCOC(=O)C1=C[C@@H](OC(CC)CC)[C@H](NC(C)=O)[C@@H](N)C1` [OSELTAMIVIR], the Activity came to 0.1% in data set [1]; 49 nmol in data set [2]; 0.16% in data set [3]; 0.1% in data set [4]; 0.6 pmol/min/mg in data set [6]; 92 nmol in data set [7]. This molecule also gave a concentration for half-maximal inhibition (IC50) in data set [5] of 1300 µM.
